Assays:
[1] = target: Leucine-rich repeat serine/threonine-protein kinase 2 (Homo sapiens, UniProt Q5S007, G2019S); assay: Inhibition of recombinant human GST-tagged LRRK2 G2019S mutant catalytic domain (970 to 2527 residues) expressed in baculovirus expression system by radiometric assay
[2] = Stability in mouse liver microsomes assessed as compound turnover rate measured after 30 mins; type: ADME, Microsome; conditions: read-out: Drug metabolism
Method in brief: (§1)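 In vitro incubation of compound with liver microsomes: human (HLM) for 40 min, mouse (MLM) for 30 min. Reported as % turnover of parent compound.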

[3] = Stability in human liver microsomes assessed as compound turnover rate measured after 40 mins; type: ADME, Microsome; conditions: read-out: Drug metabolism; method in brief: as §1
[4] = Lipophilicity, log D of the compound at pH 7.4; type: physicochemical; conditions: buffer
[5] = Ratio of drug level in mouse brain to plasma; conditions: read-out: BPR
Method in brief: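 Mice; ratio based on total (not unbound) compound concentrations in brain versus plasma.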

Chain of Leucine-rich repeat serine/threonine-protein kinase 2 (Q5S007 whole entry G2019S, the tested form may be a part): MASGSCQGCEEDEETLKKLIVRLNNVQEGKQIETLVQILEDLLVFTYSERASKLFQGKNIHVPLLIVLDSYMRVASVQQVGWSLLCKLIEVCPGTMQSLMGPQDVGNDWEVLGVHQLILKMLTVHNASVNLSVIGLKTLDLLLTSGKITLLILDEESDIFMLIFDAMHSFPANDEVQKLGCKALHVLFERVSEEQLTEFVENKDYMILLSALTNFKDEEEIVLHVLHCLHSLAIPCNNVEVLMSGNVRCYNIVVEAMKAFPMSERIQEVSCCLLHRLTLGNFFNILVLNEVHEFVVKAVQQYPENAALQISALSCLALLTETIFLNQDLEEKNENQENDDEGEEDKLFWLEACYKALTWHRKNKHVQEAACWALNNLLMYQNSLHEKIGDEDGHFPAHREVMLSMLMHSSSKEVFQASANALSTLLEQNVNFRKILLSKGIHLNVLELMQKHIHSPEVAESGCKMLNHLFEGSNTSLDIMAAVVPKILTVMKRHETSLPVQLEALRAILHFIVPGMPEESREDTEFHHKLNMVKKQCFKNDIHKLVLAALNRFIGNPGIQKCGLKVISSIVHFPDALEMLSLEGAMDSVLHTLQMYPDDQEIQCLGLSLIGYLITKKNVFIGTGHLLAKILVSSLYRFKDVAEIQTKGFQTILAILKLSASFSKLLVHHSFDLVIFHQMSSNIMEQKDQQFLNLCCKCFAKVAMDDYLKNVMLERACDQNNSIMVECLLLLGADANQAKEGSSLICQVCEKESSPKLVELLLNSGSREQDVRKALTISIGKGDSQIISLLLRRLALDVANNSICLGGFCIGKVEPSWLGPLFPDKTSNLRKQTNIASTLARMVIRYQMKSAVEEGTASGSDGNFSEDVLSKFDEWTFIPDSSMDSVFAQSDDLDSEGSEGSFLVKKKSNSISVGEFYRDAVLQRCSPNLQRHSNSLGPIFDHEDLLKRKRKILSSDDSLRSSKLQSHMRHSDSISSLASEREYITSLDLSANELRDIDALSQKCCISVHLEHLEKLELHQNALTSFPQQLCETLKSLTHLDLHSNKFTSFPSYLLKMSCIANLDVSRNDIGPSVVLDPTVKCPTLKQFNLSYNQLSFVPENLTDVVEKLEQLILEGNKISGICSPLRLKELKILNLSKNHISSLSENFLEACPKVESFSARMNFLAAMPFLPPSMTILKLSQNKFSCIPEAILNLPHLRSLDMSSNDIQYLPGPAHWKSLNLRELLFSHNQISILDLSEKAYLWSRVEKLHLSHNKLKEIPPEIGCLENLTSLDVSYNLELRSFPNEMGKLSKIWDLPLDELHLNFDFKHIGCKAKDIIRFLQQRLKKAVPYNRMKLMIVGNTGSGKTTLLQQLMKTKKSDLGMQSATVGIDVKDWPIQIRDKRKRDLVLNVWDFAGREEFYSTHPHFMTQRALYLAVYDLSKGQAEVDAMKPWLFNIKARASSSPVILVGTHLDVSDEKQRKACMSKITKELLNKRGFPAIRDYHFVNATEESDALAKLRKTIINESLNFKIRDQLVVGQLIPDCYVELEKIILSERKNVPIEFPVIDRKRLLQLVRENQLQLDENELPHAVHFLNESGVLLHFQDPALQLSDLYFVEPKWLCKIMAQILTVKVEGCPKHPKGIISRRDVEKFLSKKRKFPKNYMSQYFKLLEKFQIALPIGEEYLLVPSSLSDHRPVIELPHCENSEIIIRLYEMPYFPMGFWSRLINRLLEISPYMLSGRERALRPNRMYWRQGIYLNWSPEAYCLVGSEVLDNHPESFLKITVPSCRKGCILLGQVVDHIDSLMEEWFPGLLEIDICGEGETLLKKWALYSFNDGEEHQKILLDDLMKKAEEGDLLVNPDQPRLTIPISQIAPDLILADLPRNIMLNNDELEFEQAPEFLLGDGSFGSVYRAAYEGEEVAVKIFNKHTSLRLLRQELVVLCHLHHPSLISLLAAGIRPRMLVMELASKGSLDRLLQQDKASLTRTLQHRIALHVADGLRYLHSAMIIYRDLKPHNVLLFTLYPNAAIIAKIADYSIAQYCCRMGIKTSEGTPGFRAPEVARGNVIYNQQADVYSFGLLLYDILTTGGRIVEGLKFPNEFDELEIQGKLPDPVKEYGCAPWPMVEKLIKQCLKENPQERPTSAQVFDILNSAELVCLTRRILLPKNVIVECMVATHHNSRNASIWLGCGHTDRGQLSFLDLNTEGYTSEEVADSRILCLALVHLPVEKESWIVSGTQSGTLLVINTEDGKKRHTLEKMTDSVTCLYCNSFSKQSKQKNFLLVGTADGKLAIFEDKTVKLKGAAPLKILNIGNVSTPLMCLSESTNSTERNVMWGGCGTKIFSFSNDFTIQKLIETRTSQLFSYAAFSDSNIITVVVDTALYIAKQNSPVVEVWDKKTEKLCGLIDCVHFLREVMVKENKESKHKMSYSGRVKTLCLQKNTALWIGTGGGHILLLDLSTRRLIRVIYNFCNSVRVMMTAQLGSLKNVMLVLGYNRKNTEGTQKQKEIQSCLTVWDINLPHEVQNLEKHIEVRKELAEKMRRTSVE

| Compound | IC50 [1] [nM] | metabolised at 0.5 h [2] [%] | metabolised at 40 min [3] [%] | logD [4] | Kp [5] |
| --- | --- | --- | --- | --- | --- |
| c1cc2[nH]nc(-c3cnn(C4CCCC4)c3)c2c(NC2CCOCC2)n1 | 170 |  |  |  |  |
| Cc1c[nH]c2ccnc(NC3CCCCC3)c12 | > 10000 |  |  |  |  |
| CC(C)n1cc(-c2n[nH]c3ccnc(OC4CCCCC4)c23)cn1 | 2 | 66 | 36 | 3.7 |  |
| CCOc1nccc2[nH]nc(C)c12 | 440 |  |  |  |  |
| Cc1nn(C)c2ccnc(NC3CCCCC3)c12 | > 10000 |  |  |  |  |
| Cc1n[nH]c2ccnc(NC3CCC3)c12 | 530 |  |  |  |  |
| Cc1n[nH]c2ccnc(NC(C)C)c12 | 880 |  |  |  |  |
| Cc1n[nH]c2ccnc(OC(C)C)c12 | 68 | 24 | 2 |  |  |
| Cc1n[nH]c2ccnc(N3CCOCC3)c12 | 3000 |  |  |  |  |
| Cc1n[nH]c2cncc(NC3CCCCC3)c12 | 770 |  |  |  |  |
| c1cc(-c2n[nH]c3ccnc(NC4CCOCC4)c23)cc(N2CCOCC2)n1 |  | 11 | 17 |  |  |
| Cc1n[nH]c2ccnc(NC3CC3)c12 | 4700 |  |  |  |  |
| Cc1noc2ccnc(NC3CCCCC3)c12 | > 10000 |  |  |  |  |
| Cc1n[nH]c2ccnc(OC3CCN(C)CC3)c12 | 1900 |  |  |  |  |
| Cc1n[nH]c2ccnc(OC3CCCC3)c12 | 86 | 42 | 31 |  |  |
| Cc1n[nH]c2ccnc(O[C@@H]3CCOC3)c12 | 250 | 13 | 0 |  |  |

| Compound | IC50 [1] [nM] | metabolised at 0.5 h [2] [%] | metabolised at 40 min [3] [%] | logD [4] | Kp [5] |
| --- | --- | --- | --- | --- | --- |
| Cc1n[nH]c2ccnc(NCc3ccc(Cl)cc3)c12 | 4900 |  |  |  |  |
| Cc1n[nH]c2ccnc(Nc3cccnc3)c12 | > 10000 |  |  |  |  |
| CC[C@H](C)Nc1nccc2[nH]nc(C)c12 | 300 | 9 | 6 |  |  |
| Cn1cc(-c2n[nH]c3ccnc(NC4CCCCC4)c23)cn1 | 130 | 19 | 21 | 2.7 |  |
| Cc1n[nH]c2ccnc(NC3CCCC3)c12 | 410 | 10 | 2 |  |  |
| CC(C)Cn1cc(-c2n[nH]c3ccnc(NC4CCOCC4)c23)cn1 | 410 |  |  |  |  |
| CC(C)Cn1cc(-c2n[nH]c3ccnc(OC4CCOCC4)c23)cn1 | 15 |  |  |  |  |
| Cc1n[nH]c2ccnc(OC3CCC3)c12 | 170 | 41 | 22 |  |  |
| c1cc2[nH]nc(-c3cnn(C4CCCC4)c3)c2c(OC2CCOCC2)n1 | 4 |  |  |  |  |
| Cc1n[nH]c2ccnc(N(C)C3CCCCC3)c12 | 1600 |  |  |  |  |
| Cc1n[nH]c2ccnc(NCC3CC3)c12 | 2400 |  |  |  |  |
| CC(C)n1cc(-c2n[nH]c3ccnc(NC4CCCCC4)c23)cn1 | 110 | 43 | 23 | 3.2 |  |
| Cc1n[nH]c2ccnc(NC3CCOCC3)c12 | 190 | 4 | 0 | 1.2 | 1.6 |
| Cc1n[nH]c2ccnc(Nc3ccc(Cl)cc3)c12 | 390 |  |  |  |  |
| Cc1ccc(Nc2nccc3[nH]nc(C)c23)cc1 | 97 | 28 | 13 |  |  |
| Cc1n[nH]c2ccnc(Nc3cnn(C)c3)c12 | 830 |  |  |  |  |
